In BindingDB's records for doi:10.1021/jm990004i (Imperial College, 1999):

Target: T1, Carboxypeptidase G2 (Pseudomonas aeruginosa (strain ATCC 15692 / DSM 22644 / CIP 104116 / JCM 14847 / LMG 12228 / 1C / PRS 101 / PAO1), UniProt Q9I056)
T1 sequence (Q9I056 whole entry): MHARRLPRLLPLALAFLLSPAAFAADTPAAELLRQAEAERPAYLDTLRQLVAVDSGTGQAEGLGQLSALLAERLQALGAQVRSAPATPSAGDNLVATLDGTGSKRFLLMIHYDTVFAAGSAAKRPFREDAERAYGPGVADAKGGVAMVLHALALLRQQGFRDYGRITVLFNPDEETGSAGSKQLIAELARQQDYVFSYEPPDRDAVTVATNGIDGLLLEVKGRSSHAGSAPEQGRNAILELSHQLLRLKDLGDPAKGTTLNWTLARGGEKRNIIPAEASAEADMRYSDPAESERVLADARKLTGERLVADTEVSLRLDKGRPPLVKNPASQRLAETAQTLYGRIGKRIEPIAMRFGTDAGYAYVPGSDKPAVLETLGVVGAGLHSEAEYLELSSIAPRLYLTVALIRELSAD
Test: Inhibitory activity against bacterial carboxypeptidase G2 by Dixon plot assay
Summary of the method: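 Bacterial CPG2 (10 μL stock, 0.1 U) started with 990 μL methotrexate solutions at several concentrations plus inhibitor 0–3.0 μM, in 0.1 M Tris-HCl pH 7.3 with 0.1 mM ZnCl2, 37 °C. Initial rate of absorbance decrease at 320 nm (methotrexate ε 8300). Apparent Ki read from Dixon plot of 1/V against inhibitor concentration.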

**Q.** With `Nc1cccc(SC(=O)NC(CCC(=O)O)C(=O)O)c1` (stereo unspecified) [2-(3-Amino-phenylsulfanylcarbonylamino)-pentanedioic acid] as the compound, how does the Ki read?
**A.** 2500 nM

**Q.** With `COc1ccc(SC(=O)N[C@H](CCC(=O)O)C(=O)O)cc1` [(R)-2-(4-Methoxy-phenylsulfanylcarbonylamino)-pentanedioic acid] as the compound, how does the Ki read?
**A.** 300 nM

**Q.** `Cc1ccc(SC(=O)NC(CCC(=O)O)C(=O)O)cc1` (stereo unspecified) [2-p-Tolylsulfanylcarbonylamino-pentanedioic acid] was tested. Which Ki did it give?
**A.** 1050 nM

**Q.** Which Ki does the source give for `O=C(O)CCC(NC(=O)Sc1cc[n+]([O-])cc1)C(=O)O` (stereo unspecified) [2-(1-Oxy-pyridin-4-ylsulfanylcarbonylamino)-pentanedioic acid] here?
**A.** 165000 nM

**Q.** `Nc1ccc(SC(=O)NC(CCC(=O)O)C(=O)O)cc1` (stereo unspecified) [2-(4-Amino-phenylsulfanylcarbonylamino)-pentanedioic acid] was tested. Which Ki did it give?
**A.** 5800 nM

**Q.** How did the Ki turn out when `COc1cccc(SC(=O)NC(CCC(=O)O)C(=O)O)c1` (stereo unspecified) [2-(3-Methoxy-phenylsulfanylcarbonylamino)-pentanedioic acid] was run?
**A.** 1070 nM
